Test results: ChEMBL document CHEMBL1122774, “Tri- and tetrapeptide analogues of kinins as potential renal vasodilators” (J Med Chem, 1984)
Where “and” joins values, the source holds several entries; their conditions need not be identical. Equal entries are not always repeated. Square brackets hold non-standard residues; d marks the D form. Peptide text beside a SMILES is read from it. * marks the point of attachment. ξ: configuration not given here. Butanoyl(4-(4-HOPh)) = O=C(CCCc1ccc(O)cc1)*; ξαMeF = CC(N)(Cc1ccccc1)C(=O)O

Experiments:
[1] = Average max percent decrease in RVR (renal vascular resistance) was determined
How it was run: (§1)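 Secondary protocol in anesthetized dogs. Drug given as iv infusion at progressively increasing rates, each dose level for 5 min. The maximum effect is taken as the largest percent decrease in renal vascular resistance (RVR) reached with the compound. RVR is calculated as mean arterial blood pressure / mean renal blood flow.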

Canis familiaris [2] = experiment: Compound was evaluated for renal vasodilator activity and represented as ED15 (intravenous administration); format: functional; settings: Canis lupus familiaris
How it was run: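 Secondary protocol in anesthetized dogs with iv infusion at progressively increasing rates, each level infused 5 min. Potency is the cumulative dose (µg/kg) that lowered renal vascular resistance (MABP / mean RBF) by 15%. Minimum change needed for significance (p = 0.95) is 16% for RVR.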

Canis familiaris [3] = experiment: In vivo percent change in renal blood flow at 30 ug/Kg/min.; format: functional, Canis lupus familiaris, Kidney
How it was run: (§2)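 Primary screen in anesthetized dogs (7-17 kg). Drug infused separately at 3, 30 and 300 µg/(kg min), each infusion lasting 5 min, at about 15-min intervals. Read-outs are renal blood flow, mean arterial blood pressure, heart rate, and RVR (MABP / mean RBF), as percent change. Significance thresholds are defined per number of dogs; n = 1-3 dogs.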

Canis familiaris [4] = experiment: Renal vasodilator activity in anesthetized dogs and percent change in renal vascular resistance (RVR) was determined at 30 ug/Kg/min; format: functional, Canis lupus familiaris; how it was run: as §2
Canis familiaris [5] = experiment: In vivo percent change in canine heart rate at 3 ug/Kg/min.; format: functional, Canis lupus familiaris; how it was run: as §2
Canis familiaris [6] = experiment: In vivo percent change in canine heart rate at 300 ug/Kg/min.; format: functional, Canis lupus familiaris; how it was run: as §2
Canis familiaris [7] = experiment: In vivo percent change in canine mean arterial blood pressure (MABP) at 3 ug/Kg/min.; format: functional, Canis lupus familiaris; how it was run: as §2
Canis familiaris [8] = experiment: In vivo percent change in canine mean arterial blood pressure (MABP) at 30 ug/Kg/min.; format: functional, Canis lupus familiaris; how it was run: as §2
Canis familiaris [9] = experiment: In vivo percent change in canine mean arterial blood pressure (MABP) at 300 ug/Kg/min.; format: functional, Canis lupus familiaris; how it was run: as §2
Canis familiaris [10] = experiment: In vivo percent change in canine renal blood flow (RBF) at 3 ug/Kg/min.; format: functional, Canis lupus familiaris, Kidney; how it was run: as §2
Canis familiaris [11] = experiment: In vivo percent change in canine renal blood flow (RBF) at 300 ug/Kg/min.; format: functional, Canis lupus familiaris, Kidney; how it was run: as §2
Canis familiaris [12] = experiment: In vivo percent change in canine renal vascular resistance (RVR) at 3 ug/Kg/min.; format: functional, Canis lupus familiaris; how it was run: as §2
Canis familiaris [13] = experiment: In vivo percent change in canine renal vascular resistance (RVR) at 300 ug/Kg/min.; format: functional, Canis lupus familiaris; how it was run: as §2
Canis familiaris [14] = experiment: Renal vasodilator activity in anesthetized dogs was determined as percent change in heart rate (HR) at 30 ug/Kg/min; format: functional, Canis lupus familiaris; how it was run: as §2
[15] = Ratio of ED20 of MABP (mean arterial blood pressure) to the ED15 of RVR (renal vascular resistance); format: functional
How it was run: (§3)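 Anesthetized dogs in the secondary cumulative-infusion protocol, each dose level 5 min. Selectivity ratio is the dose giving a 20% change in mean arterial blood pressure divided by the cumulative dose lowering renal vascular resistance 15% (RVR ED15).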

[16] = Ratio of ED30 of iliac vascular resistant (IVR) to the ED15 of RVR (renal vascular resistance); format: functional
How it was run: (§4)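 Anesthetized dogs in the secondary cumulative-infusion protocol, each dose level 5 min. Selectivity ratio is the dose giving a 30% change in iliac vascular resistance divided by the RVR ED15, the cumulative dose decreasing renal vascular resistance by 15%.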

Canis familiaris [17] = experiment: Renal vasodilator activity in anesthetized dogs and percent change in renal vascular resistance (RVR) was determined at 300 ug/Kg/min; format: functional, Canis lupus familiaris; how it was run: as §2
Canis familiaris [18] = experiment: In vivo percent change in canine heart rate at 30 ug/Kg/min.; format: functional, Canis lupus familiaris; how it was run: as §2
[19] = Ratio of ED20 of MABP (mean arterial blood pressure) to the ED15 of RVR ( renal vascular resistance).; format: functional; how it was run: as §3
[20] = Ratio of ED30 of iliac vascular resistant (IVR) to the ED15 of RVR(renal vascular resistance); format: functional; how it was run: as §4
[21] = Average max percent decrease in RVR (renal vascular resistance) was determined.; how it was run: as §1
Canis familiaris [22] = experiment: Renal vasodilator activity in anesthetized dogs and percent change in heart rate (HR) was determined at 300 ug/Kg/min; format: functional, Canis lupus familiaris; how it was run: as §2

Compound | ED15 (Canis familiaris [2]) [µg/kg] | Change (Canis familiaris [3]) [%] | Change (Canis familiaris [4]) [%] | Change (Canis familiaris [5]) [%] | Change (Canis familiaris [6]) [%] | Change (Canis familiaris [7]) [%] | Change (Canis familiaris [8]) [%] | Change (Canis familiaris [9]) [%] | Change (Canis familiaris [10]) [%] | Change (Canis familiaris [11]) [%] | Change (Canis familiaris [12]) [%] | Change (Canis familiaris [13]) [%] | Ratio [16] | Change (Canis familiaris [17]) [%] | Change (Canis familiaris [18]) [%] | Ratio [19] | further results
CC(Cc1ccccc1)(NC(=O)[C@@H]1CCCN1C(=O)CCCc1ccc(O)cc1)C(=O)NCC(=O)N1CCC[C@H]1C(=O)O (some centres undefined) ({Butanoyl(4-(4-HOPh))}-P[ξαMeF]GP-OH) | 4.9 | 16 | -21 | 6 | 6 | -5 | -9 | -6 | 17 | 14 | -18 | -17 | > 1230 | – | – | – | Decrease [1]: 20%; Change (Canis familiaris [14]): 10%; Ratio [15]: >1226
CC(Cc1ccccc1)(NC(=O)[C@@H]1CCCN1C(=O)CCCc1ccccc1)C(=O)N1CCC[C@H]1C(=O)O (some centres undefined) | – | 2 | -2 | 0 | -2 | 0.5 | 0 | 1 | 3 | 4 | -8 | – | – | -3 | 0 | – | –
H-RPPGFSPFR-OH [BRADYKININ] | 2.8 | – | – | – | – | – | – | – | – | – | – | – | – | – | – | 7 and 8 | Ratio [20]: 25
COc1ccc(CC(C)(NC(=O)[C@@H]2CCCN2C(=O)CCCc2ccc(O)cc2)C(=O)N[C@@H](CCCN=C(N)N)C(=O)O)cc1OC (some centres undefined) | 506 | 18 | -21.3 | 1.7 | – | -2.7 | -7.7 | -32 | 4.3 | 29.5 | -6.7 | -44.5 | > 12 | – | 6.3 | >12 | Decrease [21]: 31%; Change (Canis familiaris [22]): 16%
CC(Cc1ccccc1)(NC(=O)[C@@H]1CCCN1C(=O)CCCc1ccc(O)cc1)C(=O)NCCCN.Cl (some centres undefined) | – | 4.3 | -4.7 | 0.7 | 8 | -0.7 | 3 | -1.4 | 3.3 | 11.7 | 4 | – | – | -11.3 | 1.3 | – | –
